According to the EternaBench riboswitch data:

System: MS2 coat protein
Test: apparent Kd, MS2 coat protein; higher = weaker binding; RNA-MaP array; FMN 200 µM where present
How it was run: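 Designs were transcribed by stalled E. coli RNA polymerase on Illumina sequencing-chip clusters. They were titrated with SNAP-549-labelled MS2 coat protein from 0.7 or 1.5 nM, doubling to 3 µM, in 100 mM Tris-HCl pH 7.5, 80 mM KCl, 4 mM MgCl2, BSA, DTT, yeast tRNA and Tween-20, without and then with constant ligand. The apparent Kd is the median of filtered per-cluster fits after normalisation of green signal to red-channel RNA signal and control-cluster median Fmax.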

[1] = designed as: OFF switch for flavin mononucleotide, no ligand
[2] = ligand present: flavin mononucleotide, designed as: OFF switch for flavin mononucleotide
[3] = designed as: ON switch for flavin mononucleotide, no ligand
[4] = ligand present: flavin mononucleotide, designed as: ON switch for flavin mononucleotide

Sequence: UAAUAAUAGCAAGGAUAUGAUUAUUAUAAUAUAUCAGAAGGUGCACAUGAGGAUCACCCAUGUUUUAUAAUUUGUAAUUUAAAU
- apparent Kd [1]: 54.4 nM
- apparent Kd [2]: 37.9 nM

Sequence: CCAGACGUUGUAGGAUAUCUGAAAGGAAGUGUAAGAGAAGGAUAGUGUCUGUAAAACAUGAGGAUCACCCAUGUGGGCGCAUCC
- apparent Kd [1]: 19.6 nM
- apparent Kd [2]: 61.9 nM

Sequence: ACAUGUACAGGAUAUACAUGGAUGAUACACGUAUUUCCACUACAUGAGGAUCACCCAUGUAGAAGGGUACAUGA
- apparent Kd [1]: 39.7 nM
- apparent Kd [2]: 18.4 nM

Sequence: GGAGCACACAUUUACAUGAGGAUCACCCAUGUCAAAAGACAUGAGGAUAUGGAUCCGAAAAGGAUCCAGAAGGCAUGGUGCUCC
- apparent Kd [3]: 106 nM
- apparent Kd [4]: 8.38 nM

Sequence: UUUUUAUUUGCAGGAUAUUGUUUUUUAUUACUUCAAGAAGGGCAUUACAUGAGGAUCACCCAUGUCAUCCUAUGGUUAACUAGU
- apparent Kd [1]: 9.64 nM
- apparent Kd [2]: 11.6 nM

Sequence: UUUUUAUAUGAAGGAUAUACUUAACAUGAGGAUCACCCAUGUGGUGUUGUGAGUGAGUGAGUUUAGUAGAAGGUCAAUUCUUUU
- apparent Kd [1]: 236 nM
- apparent Kd [2]: 205 nM

Sequence: UAAACACCCUCAUGUGCCUGAGGACAUGAGGAUCACCCAUGUGAGGAUAUAGCCAUUAAAUCUAACUAGAAGGUAUAGGAAAUC
- apparent Kd [1]: 651 nM
- apparent Kd [2]: 190 nM

Sequence: CGGGUGGUCCUCCGGGAUUGGACACAGGAUAUCCGCGAGAACAUGAGGAUCACCCAUGUACAUGAGGAGAAGGGUGGACGAAGA
- apparent Kd [3]: 56.1 nM
- apparent Kd [4]: 11.2 nM

Sequence: GUAUGAGCGAUAGGAUAUACUGAGAUUGAAUGGGUAGAAGGAUCUCUUGUGGGAAAGACAUGAGGAUCACCCAUGUCACGGGCC
- apparent Kd [3]: 122 nM
- apparent Kd [4]: 130 nM

Sequence: UUUGUUUAUGCAGGAUAUUGACUUUUAUUUCUACAAGAAGGGCAUUACAUGAGGAUCACCCAUGUCUACAUGUAUUUAACUAGU
- apparent Kd [1]: 67.8 nM
- apparent Kd [2]: 49.1 nM

Sequence: AUCGGGUCAGGAUAUUGUUAGUUUAGUUGUUUGUAUUAGUUCGAGAAGGGACAUGAGGAUCACCCAUGUGGUAA
- apparent Kd [1]: 58.4 nM
- apparent Kd [2]: 73.2 nM

Sequence: UCAUUUAUCACAGGAUAUAUUAGUAUACAGUUGUUUGGCUCUUACAUAUUAAUAGAAGGGUGAAACAUGAGGAUCACCCAUGUA
- apparent Kd [3]: 621 nM
- apparent Kd [4]: 224 nM

Sequence: GGACAUUUACAGAAGGGCAAAUUUUAUAGUGAAUAUUUAGUUCUGAUUUGCAGGAUAUGUUGAACAUGAGGAUCACCCAUGUCC
- apparent Kd [3]: 18.3 nM
- apparent Kd [4]: 10.9 nM

Sequence: AUGAGAAAAGCAGGAUAUCUAUUGGCUCAGAAACAUGAGGAUCACCCAUGUAGAGAAGGGCUAAGACCGACUCUUCGGAGUUGA
- apparent Kd [1]: 5.68 nM
- apparent Kd [2]: 6.51 nM

Sequence: GGUACCAUCGCAGGAUAUGCUAUCCUUUGGGUAGCAGAAGGGUGAUAACAUGAGGAUCACCCAUGUGGUACCGGGCGUGAGCCC
- apparent Kd [3]: 97.1 nM
- apparent Kd [4]: 1210 nM

Sequence: UAGUAGAUCCGAGGAUAUACAAUCCGGAAACGGUACAUGAGGAUCACCCAUGUAGAAGGCGGAUCUACAGGUACUAAAGUACCA
- apparent Kd [1]: 5.68 nM
- apparent Kd [2]: 7.82 nM

Sequence: UGGUACUAGGGAGGAUAUGGGAAGAUACAUGAGGAUCACCCAUGUUUAAGAAUGCCGAGAGGCAACUAGAAGGUCCUAGUACCU
- apparent Kd [3]: 628 nM
- apparent Kd [4]: 38.2 nM

Sequence: AAGGCGUCAGGAUAUCCAAUAUAUGACAUGAGGAUCACCCAUGUUUCCACUCGUACCUCCGGAGAAGGGACGAAUA
- apparent Kd [1]: 29.1 nM
- apparent Kd [2]: 27.5 nM

Sequence: AUUUUGUCAGGAUAUGAGUAGUAGGACGAAAGUGUUAUUAUUUAGAAGGGACAUGAGGAUCACCCAUGUUUCUC
- apparent Kd [1]: 12.3 nM
- apparent Kd [2]: 15.8 nM

Sequence: UAAUAAUUAUGAGGAUAUAUACAACAUGAGGAUCACCCAUGUACCCAUGUAGUAGAAGGCAUAUUUUUAGUUAAUAAUAUAACU
- apparent Kd [3]: 82.2 nM
- apparent Kd [4]: 33 nM

Sequence: UAAAAGCGGAAGGAUAUGUGUCUAAAGUCUGUAGCAGAAGGUCCGACAUGAGGAUCACCCAUGUGACCUGGUGC
- apparent Kd [1]: 11.1 nM
- apparent Kd [2]: 13.9 nM

Sequence: CGCCUGUGAGGAUAUUAGUAGUAGUCAGAAUAGACUAUUACUGAGAAGGUACAUGAGGAUCACCCAUGUUGGCG
- apparent Kd [1]: 20.9 nM
- apparent Kd [2]: 19.1 nM

Sequence: UAGGUACGAGGAUAUACAUAGAUACAGACACAUGUAGAUGUACAUGAGGAUCACCCAUGUAGAAGGCGUAUAUA
- apparent Kd [1]: 67.8 nM
- apparent Kd [2]: 237 nM

Sequence: CGCUCAAUAUAUAAGGAAAGAAUCAGAAGGCGUUACAUGAGGAUCACCCAUGUUUUGUAUAGUAACGAGGAUAUGAUAUGAGCG
- apparent Kd [1]: 17.9 nM
- apparent Kd [2]: 15.3 nM
